Screens: PubChem BioAssay, Johns Hopkins Ion Channel Center
Shown are actives, neighbours in structure and some others; about 3.7% of the full set was active somewhere.
KCNK3 inh = human KCNK3 channel inhibitors, primary screen, CHO cells, FluxOR thallium flux, B-score. Potassium channel subfamily K member 3 (Homo sapiens), O14649. FluxOR fluorescence; active compounds read low. B-score at 10 µM. 340,000 tested, 0.84% active. AID 602410, 2012;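 active means B-score under library mean minus 4 SD, starting fluorescence ratio at most library mean plus 5 SD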;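 further: more negative B-score means stronger inhibition of thallium flux through KCNK3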
KCNQ1 inh = inhibitors of human KCNQ1 channel, primary screen, cell-based, thallium flux, high-throughput; CHO-K1 KCNQ1, FluxOR thallium flux fluorescence; active compounds read high; B-score at 10 µM; 310,000 tested, 1.3% active;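 active means compounds whose thallium flux B-score, printed positive for inhibition, exceeds three library SD while starting fluorescence stays within three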;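 further: channel opened by potassium depolarization with thallium stimulus after 20 min compound exposure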
Target sequence (P51787 whole entry, looked up): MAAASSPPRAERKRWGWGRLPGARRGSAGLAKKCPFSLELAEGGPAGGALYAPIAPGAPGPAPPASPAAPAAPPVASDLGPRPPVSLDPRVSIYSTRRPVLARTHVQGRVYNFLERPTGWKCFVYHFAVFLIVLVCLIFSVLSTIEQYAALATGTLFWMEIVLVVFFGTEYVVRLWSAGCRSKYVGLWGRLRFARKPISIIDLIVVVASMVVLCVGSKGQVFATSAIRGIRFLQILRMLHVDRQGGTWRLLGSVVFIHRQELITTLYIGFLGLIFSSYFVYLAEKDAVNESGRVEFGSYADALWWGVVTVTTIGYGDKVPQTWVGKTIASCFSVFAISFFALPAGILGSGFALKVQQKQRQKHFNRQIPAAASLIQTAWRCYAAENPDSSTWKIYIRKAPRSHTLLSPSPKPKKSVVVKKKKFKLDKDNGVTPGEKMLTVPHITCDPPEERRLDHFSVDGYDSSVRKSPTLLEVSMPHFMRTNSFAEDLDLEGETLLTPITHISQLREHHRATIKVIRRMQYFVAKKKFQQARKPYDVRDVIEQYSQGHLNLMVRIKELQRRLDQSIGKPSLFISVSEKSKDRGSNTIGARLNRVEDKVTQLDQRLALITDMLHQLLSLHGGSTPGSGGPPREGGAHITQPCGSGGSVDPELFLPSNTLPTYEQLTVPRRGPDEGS
Kir21 inh = inhibitors of mouse Kir2.1 inward-rectifier potassium channel; AID 1672, 2009; B-score at 10 µM; HEK293-Kir2.1, FluxOR thallium flux fluorescence; active compounds read low; Inward rectifier potassium channel 2 (Mus musculus), P35561; 310,000 tested, 0.85% active;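 active means fluorescence ratio B-score at or below minus 3 SD of library scores, with starting-brightness B-score within 2 SD, cut at about -4.2 in these data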;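 further: channel flux triggered by added potassium and thallium sulfate stimulus; B-score of peak minus minimum fluorescence over baseline after thallium stimulus; more negative B-score means stronger Kir2.1 block with less thallium influx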
KCNQ1 pot = potentiators or activators of KCNQ1 channel, primary screen, cell-based, thallium flux, high-throughput | CHO-K1 KCNQ1, thallium flux FluxOR fluorescence; active compounds read high | B-score at 10 µM | 310,000 tested, 0.35% active;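 active means fluorescence ratio B-score, a plate-corrected score, at least three library SD, with initial intensity B-score within 5 SD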
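Doses: Single concentration per compound, DMSO matched to controls | Test system: KCNQ1-transfected CHO-K1 cells | Timing: 90 min dye loading and 20 min compound exposure, both at room temperature | Measured by: Kinetic FluxOR thallium fluorescence, 10-s 1-Hz baseline, 110-s post-stimulus read | Medium: Assay buffer with matched DMSO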
KCNK9 inh = KCNK9 potassium channel inhibitors, primary screen, HEK293 cells, thallium flux; Potassium channel subfamily K member 9 (Homo sapiens), Q9NPC2; FluxOR thallium flux fluorescence; active compounds read low; B-score at 10 µM; 310,000 tested, 1.2% active; AID 488922, 2010;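 active means ratio B-score over 3 SD below the library mean, with starting fluorescence within 5 SD of its mean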;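 further: negative B-score means less thallium flux so channel inhibition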
hERG rescue = hERG rescue from dofetilide block, primary screen, cell-based, CHO-hERG, FluxOR thallium flux, dofetilide IC70 | 310,000 tested, 0.51% active | dofetilide IC70 present | activation (rescue from dofetilide block), less the hit threshold, % at 10 µM | Voltage-gated inwardly rectifying potassium channel KCNH2 (Homo sapiens), Q12809 | AID 1511, 2009;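 active means activation above the mean of controls blocked by dofetilide plus 5 SD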;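 further: thallium influx through hERG after potassium depolarization seen as dye fluorescence rise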
KCNK9 inh conf = KCNK9 potassium channel inhibitors, confirmation, HEK293 cells, thallium flux, duplicate; shares compounds with KCNK9 inh; FluxOR thallium flux fluorescence; 4,900 tested, 43% active; inhibition, % at 10 µM;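 active means thallium signal inhibited by more than 5 SD of the compound-free buffer control wells, on both duplicate plates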
Kir21 sel = mouse Kir2.1 channel inhibition, confirmation, selectivity assay for KCNK9 modulator project, cell-based, HEK293, thallium flux | shares compounds with KCNK9 inh | Kir2.1 cells, FluxOR thallium flux fluorescence | inhibition, % at 10 µM | 4,900 tested, 4% active;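 active means thallium signal drop more than 5 SD beyond the mean of the no-compound control wells, seen in both duplicate plates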;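 further: signal is fluorescence rise after thallium addition divided by baseline fluorescence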
KCNK9 uninduced = thallium flux in non-induced HEK293 cells, confirmation, counter-screen for KCNK9 inhibitor project, cell-based, second counter screen, non-induced KCNK9-HEK293; shares compounds with KCNK9 inh; FluxOR thallium flux; inhibition, % at 10 µM; 4,900 tested, 40% active;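 active means thallium signal drop beyond 5 SD of the untreated control mean, on both duplicate plates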
A number is an active result; i = inactive; nt = not tested or not shown.

SMILES	KCNK3 inh	KCNQ1 inh	Kir21 inh	KCNQ1 pot	KCNK9 inh	hERG rescue	KCNK9 inh conf	Kir21 sel	KCNK9 uninduced
Cn1c(=O)c(C(=O)c2ccccc2)nc2ccccc21	i	i	i	i	i	i	nt	nt	nt
Cc1ccc(N2CC(C(=O)N3CCCCC3)CC2=O)cc1C (stereo not drawn)	i	i	i	i	i	i	nt	nt	nt
CCCN(CCC)S(=O)(=O)c1ccc2c(c1)CCCN2C(C)=O	i	i	i	i	i	i	nt	nt	nt
CC(Sc1ccc(S(=O)(=O)N2CCN(C)CC2)cn1)C(=O)NC1CCCCC1 (stereo not drawn)	i	nt	nt	nt	nt	nt	nt	nt	nt
O=C1CCCN1C(=O)CSc1nnnn1-c1ccccc1	i	nt	nt	nt	nt	nt	nt	nt	nt
CCOc1ccc(OCCC(=O)NNC(=O)c2cc(OC)c(OC)c(OC)c2)cc1	i	i	i	i	i	i	nt	nt	nt
N#Cc1ccccc1-c1ccccc1C(=O)N1CCCCC1	i	i	i	i	-19.2	i	i	i	i
CC(C)c1ccc(OCCCN2CCCC2)cc1	i	i	i	i	i	i	nt	nt	nt
C[C@@]12C(=O)N(c3ccc(Cl)cc3)C(=O)N1[C@@H]1c3ccccc3OC[C@@H]1[C@H]2c1ccccc1	i	nt	nt	nt	nt	nt	nt	nt	nt
Cn1c(=O)c2c(ncn2CC(=O)N2CCN(S(=O)(=O)c3ccccc3)CC2)n(C)c1=O	i	i	i	i	i	i	nt	nt	nt
COc1cccc(NC(=O)Nc2cc(C(=O)O)ccc2C)c1	i	i	i	i	i	i	nt	nt	nt
CC(C)C(=O)NC(c1ccc(Cl)cc1Cl)c1ccc2cccnc2c1O (stereo not drawn)	i	i	i	i	i	i	i	i	28.5%
COc1cccc(C(=O)Nc2ccc3[nH]ncc3c2)c1	i	i	i	i	i	i	nt	nt	nt
CN(Cc1ccc2ccccc2c1)C(=O)c1ccc(C(F)(F)F)cc1	i	i	i	i	i	i	i	i	38%
COc1ccc(N(Cc2ccccc2)S(=O)(=O)c2cccc(C(=O)NCC3CCCO3)c2)cc1 (stereo not drawn)	i	nt	nt	nt	nt	nt	nt	nt	nt
C=CCSC1=C(C#N)C(c2ccccc2)CC(=O)N1 (stereo not drawn)	i	i	i	i	i	i	nt	nt	nt
CCOC(=O)c1ccc(-c2c(-c3ccc4c(c3)OCO4)noc2-c2ccsc2)cc1F	i	i	i	i	i	i	nt	nt	nt
O=C(NC(=S)NCCc1ccccc1)c1ccco1	i	i	i	i	i	i	nt	nt	nt
Cc1onc(-c2c(F)cccc2Cl)c1C(=O)OCC(=O)NC(c1ccccc1)c1ccccc1	i	i	i	i	-8.3	i	25%	i	29%
CC(C)[C@H]1CN=C2N(CCNC(=O)CCC3CCCCC3)[C@H](Cc3ccc(O)cc3)CN21	i	i	i	i	i	i	nt	nt	nt
Cc1nn(-c2ccccc2)c(N)c1Sc1ccc([N+](=O)[O-])cc1	i	i	i	i	-13	i	73%	i	34%
CN(CCc1ccccc1)C(=O)c1cc(COc2ccc(F)cc2Cl)on1	i	i	i	i	i	i	i	i	i
Cc1cc(C(=O)N2CCc3ccccc3C2)on1	i	i	i	i	i	i	nt	nt	nt
Fc1cccc(-c2cc3nc4c(c(N5CCC6(CC5)OCCO6)n3n2)CCCC4)c1	i	i	i	i	-8.41	i	i	i	i
COC(=O)C1=C(C)N(Cc2ccc(C)cc2)C(=O)/C1=C\c1ccc(O)c(OC)c1	i	i	i	i	-8.9	i	62%	i	40%
SMILES	KCNK3 inh	KCNQ1 inh	Kir21 inh	KCNQ1 pot	KCNK9 inh	hERG rescue	KCNK9 inh conf	Kir21 sel	KCNK9 uninduced
CN1CCN(C2=C(Cl)C(=O)C(c3cnc(N4CCCCC4)s3)=C(Cl)C2=O)CC1	i	16	i	i	-17	i	i	i	38%
O=C(NCCc1ccccc1)c1oc2ccccc2c1COc1ccccc1	i	6	i	i	i	i	i	i	i
CCN(CC)S(=O)(=O)c1ccc2c(c1)nc(SCC(=O)NC1CC1)n2-c1ccccc1OC	i	i	i	i	i	i	nt	nt	nt
Cc1cc(C)cc(OCC(=O)NC2CCCc3ccccc32)c1 (stereo not drawn)	i	i	i	i	i	i	nt	nt	nt
O=C(Nc1cccc(S(=O)(=O)N2CCCCCC2)c1)C1CCN(C(=O)c2ccc(Cl)cc2)CC1	i	i	i	i	i	i	i	i	i
CCOC(=O)C1=C(C)N(c2ccccc2)C(=O)/C1=C\c1ccco1	i	i	i	i	i	i	nt	nt	nt
Cc1ccc(/C=C2\S/C(=N/S(=O)(=O)c3cccs3)NC2=O)cc1	i	i	i	i	i	i	i	i	i
COc1ccc(CN(CCC(c2ccccc2)c2ccc(OC(C)C)cc2)C(=O)CCl)cc1OC (stereo not drawn)	i	i	i	i	i	i	nt	nt	nt
Cc1ccc(S(=O)(=O)N(Cc2ccccc2)c2ccccc2C(=O)Nc2ccccc2C(=O)NCc2ccco2)cc1	i	8	i	i	-9.61	i	i	i	34.0%
O=C(CCc1ccccn1)N1CCCC(N2CCN(c3cccc(C(F)(F)F)c3)CC2)C1 (stereo not drawn)	i	i	i	i	i	i	nt	nt	nt
Fc1ccc(Cn2nnnc2C(c2ccc(Cl)cc2)N2CCSCC2)cc1 (stereo not drawn)	i	i	i	i	-9.4	i	40%	i	44%
Cc1ccccc1C(=O)Nc1sc(C)c(C)c1C(=O)c1ccccc1	i	8	i	i	i	i	i	i	i
CN(C)c1cc[n+](CC(=O)Nc2ccc(OC(F)F)cc2)cc1	i	i	i	i	i	i	nt	nt	nt
O=C(CSCc1ccc(Br)cc1)NCCc1ccccc1	i	i	-4.8	i	i	i	i	i	i
CC(C)CCn1c(SCC(=O)N2CC(=O)Nc3ccccc32)nc2scc(-c3cccs3)c2c1=O	i	i	i	i	i	i	nt	nt	nt
